Columns and labels:
Format in all cases: functional
[1] = Cytotoxicity against human lung cancer cells; settings: Cancer cell lines
Summary of the method: (§1)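 Subpanel values are mean GI50 over the panel's strains of each tumour type: breast 5, colon 6, lung 6 or 7, ovarian 5, stomach 6. […] Cells were grown in RPMI 1640 with 5% FBS at 37 °C under 5% CO2.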

[2] = Cytotoxicity against human ovarian cancer cells; settings: Cancer cell lines; summary of the method: as §1
[3] = test system: MKN-28; experiment: Cytotoxicity against human MKN28 cells
Summary of the method: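 Each line was grown in RPMI 1640 with 5% FBS and penicillin ([…]) at 37 °C under 5% CO2. Cells were plated, attached overnight, and exposed to drug for 48 h. Sulforhodamine B staining was read at 525 nm, with control, test and time-zero absorbances. % growth = 100×(T−T0)/(C−T0), or […] T<T0. GI50 is the concentration giving 50% growth.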

[4] = Cytotoxicity against human stomach cancer cells; settings: Cancer cell lines; summary of the method: as §1
[5] = Cytotoxicity against human colon cancer cells; settings: Cancer cell lines; summary of the method: as §1
[6] = Cytotoxicity against human breast cancer cells; settings: Cancer cell lines; summary of the method: as §1
[7] = Cytotoxicity against human CNS cancer cells; settings: Cancer cell lines

Row | Compound | GI50 [1] [nM] | GI50 [2] [nM] | GI50 [3] [nM] | GI50 [4] [nM] | GI50 [5] [nM] | GI50 [6] [nM] | GI50 [7] [nM]
1 | CCCCc1c2[n+](cc3c(OC)c(OC)ccc13)CCc1cc3c(cc1-2)OCO3 | 1780 | 5250 | < 2690 | 3900 | 2510 | 6310 | 3710
2 | CCCCCCc1c2[n+](cc3c(OC)c(OC)ccc13)CCc1cc3c(cc1-2)OCO3 | 490 | 1170 | 830 | 760 | 720 | 760 | 1200
3 | COc1cc(Br)c2cc3[n+](c(-c4ccccc4)c2c1OC)CCc1cc2c(cc1-3)OCO2 | 2190 | 2450 | < 2690 | 1910 | 1550 | 1000 | 2000
4 | CCCCc1c2c(OC)c(OC)cc(Br)c2cc2[n+]1CCc1cc3c(cc1-2)OCO3 | 1540 | 1380 | < 2690 | 1290 | 1110 | 520 | 1910
5 | CCCCCCc1c2c(OC)c(OC)cc(Br)c2cc2[n+]1CCc1cc3c(cc1-2)OCO3 | 410 | 480 | 410 | 340 | 440 | 310 | 410
6 | CCCCCCc1c2[n+](cc3c(OC)c(OC)ccc13)CCc1cc(OC)c(OC)cc1-2 [13-HEXYLPALMATINE] | 2140 | 2880 | < 2690 | 3470 | 1820 | 1050 | 2950
7 | COc1cccc2c1C(=O)c1c(O)c3c(c(O)c1C2=O)C[C@@](O)(C(=O)CO)C[C@@H]3O[C@H]1C[C@H](N)[C@H](O)[C@H](C)O1 [DOXORUBICIN] | 400 | 4350 | – | 5820 | 2550 | 1820 | –
8 | CO[C@@]12[C@H](COC(N)=O)C3=C(C(=O)C(C)=C(N)C3=O)N1C[C@@H]1N[C@@H]12 [MITOMYCIN] | 23 | 120 | – | 100 | 180 | 34 | –

Reference: ChEMBL document CHEMBL1137805, “In vitro cytotoxicity of the protoberberine-type alkaloids” (2001)
